Key:
[1] = system: LPS-activated RAW264.7 macrophages; assay: Nitric oxide production; type: cell-based, mouse; conditions: for effect of co-incubation on NO reduction by RID-B: ligand 5 μM with RID-B 1 μM
[2] = system: RAW264.7 mouse macrophage cells; assay: Cell viability; type: cell-based; conditions: for effect of co-incubation on RID-B cytotoxicity: with RID-B 10 μM, LPS 500 ng/ml
[3] = system: LPS-activated RAW264.7 macrophages; assay: TNF-α release; type: cell-based, mouse; conditions: LPS 500 ng/ml, 48 h; for effect of co-incubation with RID-B on TNF-α levels: ligand with RID-B
[4] = system: primary bone marrow macrophages; assay: Osteoclast differentiation with TRAP staining; type: cell-based, mouse; conditions: for effect on osteoclast development, ligand alone: receptor-saturating concentration, without RID-B; for effect of co-incubation on anti-osteoclastogenic effect of RID-B: with RID-B 300 nM; for number of osteoclasts: N = 4
[5] = system: LPS-activated RAW264.7 macrophages; assay: IL-6 release; type: cell-based, mouse; conditions: LPS 500 ng/ml, 48 h
human CB2 receptors [6] = target: T1, human CB2 receptors (Homo sapiens, UniProt P34972); assay: [35S]GTPγS binding; type: biochemical
human CB1 receptors = human CB1 receptors (Homo sapiens, UniProt P21554); assay: Competition receptor binding vs [3H]CP-55,940, CHO-hCB1 membranes; conditions: RID-B 1 μM; radioligand 0.2 nM; initial binding screen, data not shown
human CB2 receptors [7] = target: T1, human CB2 receptors; assay: Forskolin-stimulated adenylyl cyclase activity in CHO-hCB2 cells; type: cell-based
[8] = system: CHO cells not expressing cannabinoid receptors; assay: Intracellular cAMP in CHO cells not expressing cannabinoid receptors; type: cell-based, Chinese hamster; conditions: data not shown
[9] = system: CHO cells devoid of CB2 receptors; assay: G-protein activity in CHO cells devoid of CB2 receptors; type: biochemical, Chinese hamster; conditions: data not shown
human CB2 receptors [10] = target: T1, human CB2 receptors; assay: Competition receptor binding vs [3H]CP-55,940, CHO-hCB2 membranes
[11] = system: LPS-activated RAW264.7 macrophages; assay: IL-1α release; type: cell-based, mouse; conditions: RID-B 1 μM; LPS 500 ng/ml, 48 h
Method in brief: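 RAW264.7 mouse macrophages pre-incubated 1 h with test compound, then stimulated with LPS 500 ng/ml for 48 h. Media collected and stored at −20 °C. Mouse IL-1α measured by ELISA kit per manufacturer's instructions.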

T1 sequence (P34972 whole entry): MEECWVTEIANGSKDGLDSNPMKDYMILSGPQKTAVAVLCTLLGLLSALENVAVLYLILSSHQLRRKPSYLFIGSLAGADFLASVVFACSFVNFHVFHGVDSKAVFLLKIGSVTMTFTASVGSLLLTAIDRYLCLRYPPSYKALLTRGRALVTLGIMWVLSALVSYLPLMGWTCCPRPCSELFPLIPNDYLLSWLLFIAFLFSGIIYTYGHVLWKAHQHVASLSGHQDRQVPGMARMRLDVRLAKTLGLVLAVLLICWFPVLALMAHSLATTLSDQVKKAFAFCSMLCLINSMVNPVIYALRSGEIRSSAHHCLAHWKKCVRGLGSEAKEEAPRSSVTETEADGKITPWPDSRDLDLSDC
Chain of human CB1 receptors (P21554 whole entry): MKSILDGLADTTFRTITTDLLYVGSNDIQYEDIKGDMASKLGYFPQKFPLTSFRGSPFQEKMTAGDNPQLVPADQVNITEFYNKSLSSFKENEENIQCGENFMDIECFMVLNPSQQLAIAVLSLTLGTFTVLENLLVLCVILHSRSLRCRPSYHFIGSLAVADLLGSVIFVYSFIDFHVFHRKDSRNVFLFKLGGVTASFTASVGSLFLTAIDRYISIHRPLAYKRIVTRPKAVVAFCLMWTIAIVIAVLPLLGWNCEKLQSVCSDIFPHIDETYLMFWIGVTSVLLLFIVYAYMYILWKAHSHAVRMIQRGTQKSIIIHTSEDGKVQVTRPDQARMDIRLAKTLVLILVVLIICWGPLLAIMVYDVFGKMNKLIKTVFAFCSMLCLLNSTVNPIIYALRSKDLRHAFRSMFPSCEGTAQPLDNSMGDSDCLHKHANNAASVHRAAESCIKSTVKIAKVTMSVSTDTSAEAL

Cc1c(C(=O)NN2CCOCC2)nn(-c2ccc(Cl)cc2Cl)c1-c1ccc(I)cc1 [AM-281]
effect of co-incubation on NO reduction by RID-B ([1]; LPS 500 ng/ml, 48 h): did not alter NO levels compared to RID-B administered alone
effect of co-incubation on RID-B cytotoxicity [2]: attenuated
TNF-α level, ligand alone ([3]; without RID-B, N = 4): 21.3 ± 0.21 ng/mL
effect of co-incubation with RID-B on TNF-α levels [3]: significantly increases TNF-α levels
effect on osteoclast development, ligand alone [4]: significantly reduce osteoclast development
effect of co-incubation on anti-osteoclastogenic effect of RID-B [4]: little consequence on the effects of RID-B
IL-6 level, ligand alone ([5]; without RID-B, N = 4): 1040 ± 119.4 pg/mL

CCCn1c(C)c(C(=O)c2cccc3ccccc23)c2ccccc21 [JWH-015]
effect of co-incubation with RID-B on TNF-α levels [3]: have no effect
effect on osteoclast development, ligand alone [4]: significantly reduce osteoclast development
effect of co-incubation on anti-osteoclastogenic effect of RID-B [4]: little consequence on the effects of RID-B

CCCCCCC(C)(C)c1ccc(C2CC(O)CCC2CCCO)c(O)c1 (stereo not drawn) [CP-55,940, 5-(1,1-dimethylheptyl)-2-[5-hydroxy-2-(3-hydroxypropyl)cyclohexyl]phenol]
Emax (human CB2 receptors [6]; read-out: G-protein activation Emax): 25.4 ± 3%
effect of co-incubation on RID-B cytotoxicity [2]: attenuated
effect of co-incubation with RID-B on TNF-α levels [3]: have no effect
effect on osteoclast development, ligand alone [4]: marginally reduced osteoclast formation
effect of co-incubation on anti-osteoclastogenic effect of RID-B [4]: significantly attenuated the anti-osteoclastogenic effects produced by RID-B

COc1ccc(C(=O)c2c(C)n(CCN3CCOCC3)c3cc(I)ccc23)cc1 [AM-630]
effect of co-incubation on NO reduction by RID-B ([1]; LPS 500 ng/ml, 48 h): did not alter NO levels compared to RID-B administered alone
effect of co-incubation with RID-B on TNF-α levels [3]: significantly increases TNF-α levels
number of osteoclasts ([4]; AM-630 alone (1 μM in Fig. 7), vehicle 339.1 ± 15.6): 168.1 ± 15.4 osteoclasts per well

SR-144528 [reference compound]
effect of co-incubation on NO reduction by RID-B ([1]; LPS 500 ng/ml, 48 h): did not alter NO levels compared to RID-B administered alone

CCC(=C(c1ccc(OCCN2CCCC2)cc1)c1ccc(OCCN2CCCC2)cc1)c1ccccc1 [RID-B, ridaifen-B]
G-protein activation Imax (decrease below basal levels) (human CB2 receptors [6]; inverse agonism, N = 3): −31.2 ± 0.37%
displacement of [3H]-CP-55,940 from human CB1 receptors (human CB1 receptors): > 50%
effect on EC50 values of LPS for NO production ([1]; RID-B 300 nM, 500 nM, 1 μM): did not alter the EC50 values of LPS
reduction of NO production vs cells treated only with LPS ([1]; RID-B 1 μM alone, LPS 500 ng/ml, 48 h, N = 10): 30.1 ± 5.1%
NO reduction ([1]; RID-B 1 μM co-incubated with CP-55,940 2 μM, LPS 500 ng/ml, 48 h, N = 10): 9.3 ± 4.6%
NO levels reduced to ([1]; RID-B 1 μM co-incubated with JWH-015 5 μM, LPS 500 ng/ml, 48 h, N = 4): 51.1 ± 6.4%
Emax of LPS-induced NO production ([1]; co-incubation with RID-B 300 nM, 48 h, N = 3): 19.4 ± 3.8 µM
Emax of LPS-induced NO production ([1]; co-incubation with RID-B 500 nM, 48 h, N = 3): 22.0 ± 9.9 µM
Emax of LPS-induced NO production ([1]; co-incubation with RID-B 1 μM, 48 h, N = 4): 18.2 ± 4.7 µM
decrease of cell viability ([2]; RID-B 10 μM alone, 4 h exposure to LPS, N = 4): 34.0 ± 5.4%
effect on cell viability ([2]; RID-B 1 or 3 μM, forty-eight hour exposure to LPS 500 ng/ml): no effect on cell viability
Imax, increase of adenylyl cyclase activity (elevated cAMP levels) (human CB2 receptors [7]; 10 μM forskolin, inverse agonism, N = 3): 398 ± 30%
decrease in the potency of WIN-55,212-2 to inhibit adenylyl cyclase activity (human CB2 receptors [7]; RID-B 3 μM co-incubation, efficacy unchanged, parallel rightward shift): 11.2 fold
Kb (human CB2 receptors [7]; read-out: antagonist dissociation constant (Kb), RID-B 3 μM against WIN-55,212-2, N = 3): 294 nM
effect on intracellular cAMP levels [8]: does not alter intracellular cAMP levels
effect on G-protein activity [9]: no effect on G-protein activity
effect on TNF-α levels ([3]; RID-B 1 μM): slight but non-significant increase in TNF-α levels
displacement of [3H]-CP-55,940 from human CB2 receptors (human CB2 receptors [10]; RID-B 1 μM, radioligand 0.2 nM, initial binding screen, data not shown): > 50%
selectivity (affinity) for CB2 over CB1 receptors (human CB2 receptors [10]; ratio of Ki values): 17 fold
IL-1α level [11]: 73.1 ± 4.7 pg/mL
reduction of IL-1α level [11]: 52.3%
number of osteoclasts ([4]; RID-B 300 nM alone, vehicle 339.1 ± 15.6): 174.4 ± 19.2 osteoclasts per well
number of osteoclasts ([4]; RID-B 300 nM co-incubated with AM-630): 94.6 ± 15.6 osteoclasts per well
maximal decrease in the number of osteoclasts ([4]; RID-B 300 nM, M-CSF and RANKL, 4 days, drugs on days 2 and 3): 48.6%
reduction of LPS-induced IL-6 increase ([5]; RID-B 1 μM): 45%
IL-6 level ([5]; RID-B 1 μM, N = 4): 349.9 ± 34.9 pg/mL
